Experiment: organ radiation dose estimates, OLINDA 1.1, ICRP-60
Assay type: in vivo, human
In short: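 Whole-body PET-MR ran as nine scans to 214 min. Organ VOIs were drawn in AMIDE, giving decay-corrected %IA per VOI; remainder = whole body minus measured organs. TIACs came from the exponential model (EXM) in OLINDA 1.1. Per-participant organ doses used 70 kg adult male or 55 kg female models in OLINDA 1.1. Effective dose (mSv) = organ absorbed doses × ICRP-60 tissue weighting factors.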

Estimated dose, Upper, lower intestine wall (Female n=4, mean±SD): 0.0160±0.0012 mGy/MBq | Estimated dose, Urinary bladder wall (Female n=4, mean±SD): 0.0588±0.0438 mGy/MBq | Estimated dose, Uterus (Female n=4, mean±SD): 0.0569±0.0512 mGy/MBq | Effective dose (whole body) (M1 (326 MBq)): 6.74 mSv | Estimated absorbed dose, Adrenals (M1 (326 MBq)): 6.51 mGy | Estimated absorbed dose, Brain (M1 (326 MBq)): 5.63 mGy | Estimated absorbed dose, Breasts (M1 (326 MBq)): 2.73 mGy | Estimated absorbed dose, Gallbladder wall (M1 (326 MBq)): 9.08 mGy | Estimated absorbed dose, Heart wall (M1 (326 MBq)): 8.79 mGy | Estimated absorbed dose, Kidneys (M1 (326 MBq)): 72.0 mGy | Estimated absorbed dose, Liver (M1 (326 MBq)): 16.0 mGy | Estimated absorbed dose, Lower large intestine wall (M1 (326 MBq)): 3.45 mGy | Estimated absorbed dose, Lungs (M1 (326 MBq)): 19.7 mGy | Estimated absorbed dose, Muscle (M1 (326 MBq)): 3.00 mGy | Estimated absorbed dose, Osteogenic cells (M1 (326 MBq)): 4.07 mGy | Estimated absorbed dose, Pancreas (M1 (326 MBq)): 6.41 mGy | Estimated absorbed dose, Red marrow (M1 (326 MBq)): 3.42 mGy | Estimated absorbed dose, Remainder (M1 (326 MBq)): 4.10 mGy | Estimated absorbed dose, Skin (M1 (326 MBq)): 2.10 mGy | Estimated absorbed dose, Small intestine (M1 (326 MBq)): 13.8 mGy | Estimated absorbed dose, Spleen (M1 (326 MBq)): 21.3 mGy | Estimated absorbed dose, Stomach wall (M1 (326 MBq)): 4.33 mGy | Estimated absorbed dose, Testes (M1 (326 MBq)): 2.12 mGy | Estimated absorbed dose, Thymus (M1 (326 MBq)): 16.7 mGy | Estimated absorbed dose, Thyroid (M1 (326 MBq)): 3.39 mGy | Estimated absorbed dose, Upper, lower intestine wall (M1 (326 MBq)): 5.37 mGy | Estimated absorbed dose, Urinary bladder wall (M1 (326 MBq)): 3.65 mGy | Effective dose (whole body) (M2 (289 MBq)): 5.48 mSv | Estimated absorbed dose, Adrenals (M2 (289 MBq)): 4.94 mGy | Estimated absorbed dose, Brain (M2 (289 MBq)): 3.03 mGy | Estimated absorbed dose, Breasts (M2 (289 MBq)): 2.26 mGy | Estimated absorbed dose, Gallbladder wall (M2 (289 MBq)): 6.41 mGy | Estimated absorbed dose, Heart wall (M2 (289 MBq)): 6.46 mGy | Estimated absorbed dose, Kidneys (M2 (289 MBq)): 37.8 mGy | Estimated absorbed dose, Liver (M2 (289 MBq)): 16.6 mGy | Estimated absorbed dose, Lower large intestine wall (M2 (289 MBq)): 2.97 mGy | Estimated absorbed dose, Lungs (M2 (289 MBq)): 11.0 mGy | Estimated absorbed dose, Muscle (M2 (289 MBq)): 2.55 mGy | Estimated absorbed dose, Osteogenic cells (M2 (289 MBq)): 3.58 mGy | Estimated absorbed dose, Pancreas (M2 (289 MBq)): 4.30 mGy | Estimated absorbed dose, Red marrow (M2 (289 MBq)): 2.76 mGy | Estimated absorbed dose, Remainder (M2 (289 MBq)): 3.32 mGy | Estimated absorbed dose, Skin (M2 (289 MBq)): 1.85 mGy | Estimated absorbed dose, Small intestine (M2 (289 MBq)): 9.32 mGy | Estimated absorbed dose, Spleen (M2 (289 MBq)): 7.24 mGy | Estimated absorbed dose, Stomach wall (M2 (289 MBq)): 3.41 mGy | Estimated absorbed dose, Testes (M2 (289 MBq)): 2.02 mGy | Estimated absorbed dose, Thymus (M2 (289 MBq)): 4.68 mGy | Estimated absorbed dose, Thyroid (M2 (289 MBq)): 2.23 mGy | Estimated absorbed dose, Upper, lower intestine wall (M2 (289 MBq)): 4.24 mGy | Estimated absorbed dose, Urinary bladder wall (M2 (289 MBq)): 4.70 mGy | Effective dose (whole body) (M3 (70.3 MBq)): 1.52 mSv | Estimated absorbed dose, Adrenals (M3 (70.3 MBq)): 1.21 mGy | Estimated absorbed dose, Brain (M3 (70.3 MBq)): 0.820 mGy | Estimated absorbed dose, Breasts (M3 (70.3 MBq)): 0.560 mGy | Estimated absorbed dose, Gallbladder wall (M3 (70.3 MBq)): 1.35 mGy | Estimated absorbed dose, Heart wall (M3 (70.3 MBq)): 1.79 mGy | Estimated absorbed dose, Kidneys (M3 (70.3 MBq)): 12.7 mGy | Estimated absorbed dose, Liver (M3 (70.3 MBq)): 2.61 mGy | Estimated absorbed dose, Lower large intestine wall (M3 (70.3 MBq)): 0.670 mGy | Estimated absorbed dose, Lungs (M3 (70.3 MBq)): 3.91 mGy | Estimated absorbed dose, Muscle (M3 (70.3 MBq)): 0.605 mGy | Estimated absorbed dose, Osteogenic cells (M3 (70.3 MBq)): 0.837 mGy | Estimated absorbed dose, Pancreas (M3 (70.3 MBq)): 1.33 mGy | Estimated absorbed dose, Red marrow (M3 (70.3 MBq)): 0.662 mGy | Estimated absorbed dose, Remainder (M3 (70.3 MBq)): 0.780 mGy | Estimated absorbed dose, Skin (M3 (70.3 MBq)): 0.434 mGy | Estimated absorbed dose, Small intestine (M3 (70.3 MBq)): 1.61 mGy | Estimated absorbed dose, Spleen (M3 (70.3 MBq)): 2.28 mGy | Estimated absorbed dose, Stomach wall (M3 (70.3 MBq)): 0.815 mGy | Estimated absorbed dose, Testes (M3 (70.3 MBq)): 0.479 mGy | Estimated absorbed dose, Thymus (M3 (70.3 MBq)): 1.64 mGy | Estimated absorbed dose, Thyroid (M3 (70.3 MBq)): 0.643 mGy | Estimated absorbed dose, Upper, lower intestine wall (M3 (70.3 MBq)): 0.879 mGy | Estimated absorbed dose, Urinary bladder wall (M3 (70.3 MBq)): 1.96 mGy | Effective dose (whole body) (M4 (153 MBq)): 2.89 mSv | Estimated absorbed dose, Adrenals (M4 (153 MBq)): 3.04 mGy | Estimated absorbed dose, Brain (M4 (153 MBq)): 2.44 mGy | Estimated absorbed dose, Breasts (M4 (153 MBq)): 1.31 mGy | Estimated absorbed dose, Gallbladder wall (M4 (153 MBq)): 3.80 mGy | Estimated absorbed dose, Heart wall (M4 (153 MBq)): 1.79 mGy | Estimated absorbed dose, Liver (M4 (153 MBq)): 2.12 mGy | Estimated absorbed dose, Lower large intestine wall (M4 (153 MBq)): 2.51 mGy | Estimated absorbed dose, Lungs (M4 (153 MBq)): 4.01 mGy | Estimated absorbed dose, Muscle (M4 (153 MBq)): 35.0 mGy | Estimated absorbed dose, Osteogenic cells (M4 (153 MBq)): 5.85 mGy | Estimated absorbed dose, Pancreas (M4 (153 MBq)): 1.52 mGy | Estimated absorbed dose, Red marrow (M4 (153 MBq)): 2.02 mGy | Estimated absorbed dose, Remainder (M4 (153 MBq)): 1.96 mGy | Estimated absorbed dose, Skin (M4 (153 MBq)): 4.45 mGy | Estimated absorbed dose, Small intestine (M4 (153 MBq)): 1.69 mGy | Estimated absorbed dose, Spleen (M4 (153 MBq)): 2.12 mGy | Estimated absorbed dose, Stomach wall (M4 (153 MBq)): 1.10 mGy | Estimated absorbed dose, Testes (M4 (153 MBq)): 7.89 mGy | Estimated absorbed dose, Thymus (M4 (153 MBq)): 1.19 mGy | Estimated absorbed dose, Thyroid (M4 (153 MBq)): 7.36 mGy | Estimated absorbed dose, Upper, lower intestine wall (M4 (153 MBq)): 2.17 mGy | Estimated absorbed dose, Urinary bladder wall (M4 (153 MBq)): 2.81 mGy | Effective dose (whole body) (Male n=4, mean±SD): 0.0196±0.0019 mSv/MBq | Estimated dose, Adrenals (Male n=4, mean±SD): 0.0181±0.00135 mGy/MBq | Estimated dose, Brain (Male n=4, mean±SD): 0.0135±0.00305 mGy/MBq | Estimated dose, Breasts (Male n=4, mean±SD): 0.00801±0.000253 mGy/MBq | Estimated dose, Gallbladder wall (Male n=4, mean±SD): 0.0230±0.00361 mGy/MBq | Estimated dose, Heart wall (Male n=4, mean±SD): 0.0214±0.00739 mGy/MBq | Estimated dose, Kidneys (Male n=4, mean±SD): 0.142±0.0804 mGy/MBq | Estimated dose, Liver (Male n=4, mean±SD): 0.0392±0.0195 mGy/MBq | Estimated dose, Lower, large intestine wall (Male n=4, mean±SD): 0.0114±0.00246 mGy/MBq | Estimated dose, Lungs (Male n=4, mean±SD): 0.0446±0.0167 mGy/MBq | Estimated dose, Muscle (Male n=4, mean±SD): 0.0589±0.100 mGy/MBq | Estimated dose, Osteogenic cells (Male n=4, mean±SD): 0.0180±0.0114 mGy/MBq | Estimated dose, Pancreas (Male n=4, mean±SD): 0.0156±0.00485 mGy/MBq | Estimated dose, Red marrow (Male n=4, mean±SD): 0.0104±0.00124 mGy/MBq | Estimated dose, Remainder (Male n=4, mean±SD): 0.0117±0.000634 mGy/MBq | Estimated dose, Skin (Male n=4, mean±SD): 0.0114±0.0101 mGy/MBq | Estimated dose, Small intestine (Male n=4, mean±SD): 0.0269±0.0137 mGy/MBq | Estimated dose, Spleen (Male n=4, mean±SD): 0.0340±0.0226 mGy/MBq | Estimated dose, Stomach wall (Male n=4, mean±SD): 0.0108±0.00294 mGy/MBq | Estimated dose, Testes (Male n=4, mean±SD): 0.0169±0.0202 mGy/MBq | Estimated dose, Thymus (Male n=4, mean±SD): 0.0245±0.0190 mGy/MBq | Estimated dose, Thyroid (Male n=4, mean±SD): 0.0178±0.0175 mGy/MBq | Estimated dose, Upper, lower intestine wall (Male n=4, mean±SD): 0.0142±0.00181 mGy/MBq | Estimated dose, Urinary bladder wall (Male n=4, mean±SD): 0.0180±0.00704 mGy/MBq
Compound: COC(=O)[C@@H](N)CC(=O)Nc1ccc2c(c1)Cc1cc([18F])ccc1-2 [[^18F]RP-115, methyl N^4-(7-[^18F]fluoro-9H-fluoren-2-yl)asparaginate]

Reference: paper PMC13170702 (Nuclear medicine and biology, 2025)
